Data set [1] is described as follows: Selectivity index, CC50 for african green monkey Vero cells to EC50 for HIV2 ROD. Particulars: read-out: Ratio CC50/EC50. Type of data set: toxicity, cell-based. The essentials: (§1)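 SI = CC50 in Vero cells ÷ EC50 against HIV-1 IIIB or HIV-2 ROD. CC50 is the 50% antimetabolic concentration from MTS dose−response in Vero. EC50 is from the MT-4/MTT 5-day antiviral assay.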

Data set [2] in a line: Selectivity index, CC50 for african green monkey Vero cells to EC50 for HIV1 3B. Particulars: read-out: Ratio CC50/EC50. It is filed as toxicity, cell-based. The essentials:
as §1

Data set [3] relates to Human immunodeficiency virus 1. Kind of data set: Antiviral activity against HIV1 3B infected in MT4 cells assessed as cell viability after 5 days by MTT assay. Type of data set: functional, organism-based. The settings on record: Human immunodeficiency virus 1, 3B, MT4, 120 h. The essentials:
(§2)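 MT-4 cells ([…] cells/mL suspension) infected with HIV-1 IIIB or HIV-2 ROD at 100−300 CCID50, with mock-infected wells run in parallel. Serial 5-fold compound dilutions in triplicate wells. Viability by MTT after 5 days, absorbance at 540 and 690 nm, median OD of three wells. Median ± median absolute deviation from ≥3 independent assays.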
(Formazan colour is commonly taken as a measure of viable cells.)

The subject of data set [4] is Human immunodeficiency virus 2. Kind of data set: Antiviral activity against HIV2 ROD infected in MT4 cells assessed as cell viability after 5 days by MTT assay. It is filed as functional, organism-based. Particulars: Human immunodeficiency virus 2, ISOLATE ROD, MT4, 120 h. The essentials:
as §2

For data set [5], the system named is Chikungunya virus. Kind of data set: Antiviral activity against chikungunya virus Indian ocean strain 899 infected in Vero cells assessed as virus-induced cytopathic effect after 6 to 7 days. It is filed as functional, cell-based. The settings on record: Indian ocean strain 899, Vero. In general terms: Cytopathic effects are the visible damage that an infection or toxin causes in cultured cells.

A short description of data set [6]: Selectivity index, CC50 for african green monkey Vero cells to EC50 for chikungunya virus Indian ocean strain 899. It is filed as toxicity, cell-based. The settings on record: read-out: Ratio CC50/EC50.

A word on the EC50: it is the concentration that produces a half-maximal response. Turning to `Cc1cn([C@H]2C[C@H](N=[N+]=[N-])[C@@H](CO)O2)c(=O)[nH]c1=O` [ZIDOVUDINE], the selectivity ratio in data set [1] is more than 4180; in data set [2], 3520. The figures for the EC50 in data set [3] and in data set [4] were 7.1 µM and 6 µM, respectively.

For `CC1=C[C@]23C(=O)[C@@H](C=C(COC(=O)c4ccccc4)[C@@H](O)[C@]2(O)[C@H]1OC(=O)c1ccccc1)[C@H]1[C@@H](C[C@H]3C)C1(C)C`, the EC50 is 1.2 µM in data set [5], 0.027 µM in data set [3] and 0.009 µM in data set [4]. The values for the selectivity ratio in data set [2] and in data set [6] were 3400 and 6.4, respectively.

`CCCCCCCCCCCCCC(=O)O[C@@H]1[C@@H](C)[C@@]2(O)[C@@H](C=C(C=O)C[C@]3(O)C(=O)C(C)=C[C@@H]23)[C@@H]2C(C)(C)[C@]12OC(C)=O`: the EC50 in data set [5] stood at 0.7 µM; in data set [3] it was 3.3 µM; in data set [4] it was 1.2 µM. Besides, the selectivity ratio in data set [2] turned out to be 5; in data set [6] it was 5.9.

For `CCCC(=O)O[C@@]12[C@H](O)[C@@H](C)[C@@]3(O)[C@@H](C=C(CO)C[C@]4(O)C(=O)C(C)=C[C@@H]34)[C@@H]1C2(C)C`, the results for the EC50 in data set [5], in data set [3] and in data set [4] were 20 µM, 122 µM and 25 µM, respectively. The selectivity ratio in data set [2] was more than 3; in data set [6], 12.3.

`CCCC(=O)O[C@@H]1[C@@H](C)[C@@]2(O)[C@@H](C=C(CO)C[C@]3(O)C(=O)C(C)=C[C@@H]23)[C@@H]2C(C)(C)[C@]12OC(=O)CCC`: the EC50 in data set [5] stood at 1.8 µM; in data set [3], 0.079 µM; in data set [4] it was 0.014 µM. Further, the selectivity ratio in data set [2] was found to be 3160; in data set [6], 2.1.

With `C=C(C)[C@]12C[C@@H](C)[C@@]34O[C@](Cc5ccccc5)(O[C@@H]1[C@@H]3C=C(COC(=O)Cc1ccc(O)c(OC)c1)C[C@]1(O)C(=O)C(C)=C[C@@H]41)O2` [RESINIFERATOXIN], the EC50 turned out to be 1.8 µM in data set [5], 26 µM in data set [3] and 22.6 µM in data set [4]. Further, the figures for the selectivity ratio in data set [2] and in data set [6] were 8 and 2.3, respectively.

For `C/C=C(/C)C(=O)O[C@H]1C(C)=C[C@]23C(=O)[C@@H](C=C(CO)[C@@H](O)[C@]12O)[C@H]1[C@@H](C[C@H]3C)C1(C)C` [INGENOL MEBUTATE], the concentration giving a half-maximal response (EC50) in data set [5] stood at 22.9 µM; in data set [3], 0.017 µM; in data set [4], 0.009 µM. The selectivity ratio stood at 7850 in data set [2] and 2.3 in data set [6].

For the compound `CC1=C[C@]23C(=O)[C@@H](C=C(CO)[C@@H](O)[C@]2(O)[C@H]1O)[C@H]1[C@@H](C[C@H]3C)C1(C)C` [INGENOL], the EC50 in data set [5] turned out to be 30.1 µM; in data set [3], 209 µM; in data set [4] it was 131 µM. Moreover, the selectivity ratio in data set [2] was more than 2; in data set [6], 4.8.

The values are drawn from ChEMBL document CHEMBL3585274, “Antiviral Activity of Diterpene Esters on Chikungunya Virus and HIV Replication” (J Nat Prod, 2015).
